Tests used:
[1] = biological target: T1, Lethal(3)malignant brain tumor-like protein 3 (Homo sapiens) (UniProt Q96JM7); settings: dose 0.05 µM
T1 sequence (whole entry): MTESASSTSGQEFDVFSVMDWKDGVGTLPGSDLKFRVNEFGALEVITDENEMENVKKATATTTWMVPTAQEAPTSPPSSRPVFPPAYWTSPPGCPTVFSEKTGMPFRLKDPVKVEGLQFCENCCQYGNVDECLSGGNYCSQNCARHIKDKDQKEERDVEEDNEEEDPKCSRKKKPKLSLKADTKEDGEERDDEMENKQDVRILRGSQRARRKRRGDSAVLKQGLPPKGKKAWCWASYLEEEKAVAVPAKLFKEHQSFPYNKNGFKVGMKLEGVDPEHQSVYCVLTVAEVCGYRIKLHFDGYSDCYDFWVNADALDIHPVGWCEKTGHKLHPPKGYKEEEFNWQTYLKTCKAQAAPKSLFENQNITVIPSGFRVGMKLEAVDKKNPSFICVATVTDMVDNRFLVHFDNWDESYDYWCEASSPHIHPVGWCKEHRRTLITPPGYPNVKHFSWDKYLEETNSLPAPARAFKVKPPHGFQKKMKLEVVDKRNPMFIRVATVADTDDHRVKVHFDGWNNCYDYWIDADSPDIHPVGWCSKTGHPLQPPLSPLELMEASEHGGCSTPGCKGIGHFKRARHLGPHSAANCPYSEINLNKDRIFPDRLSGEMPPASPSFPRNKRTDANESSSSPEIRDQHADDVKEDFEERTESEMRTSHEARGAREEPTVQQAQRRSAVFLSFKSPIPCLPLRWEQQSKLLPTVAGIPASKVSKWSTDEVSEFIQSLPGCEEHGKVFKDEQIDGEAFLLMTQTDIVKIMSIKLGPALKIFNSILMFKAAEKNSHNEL

[2] = biological target: Kappa-type opioid receptor (Homo sapiens, UniProt P41145); experiment: Inhibition of KOR (unknown origin) by radioligand binding assay
[3] = biological target: T2, Lethal(3)malignant brain tumor-like protein 3 (Homo sapiens, UniProt Q96JM7); experiment: Inhibition of GFP-3MBT tagged L3MBTL3 (unknown origin) expressed in HEK293 cells assessed as reduction in recovery of fluorescence intensity measured up to 60 secs by FRAP assay
T2 sequence (Q96JM7 whole entry): T1 sequence (whole entry)

[4] = biological target: T1, Lethal(3)malignant brain tumor-like protein 3 (Homo sapiens); settings: dose 0.01 µM
[5] = biological target: MBT domain-containing protein 1 (Homo sapiens, UniProt Q05BQ5); experiment: Inhibition of MBT domain containing MBTD1 (unknown origin) using H4K20me2 peptide by Alpha-Screen methylated histone peptide competition assay
[6] = biological target: Receptor-type tyrosine-protein kinase FLT3 (Homo sapiens) (UniProt P36888); experiment: Inhibition of FLT3 (unknown origin) at 10 uM relative to control
[7] = biological target: T2, Lethal(3)malignant brain tumor-like protein 3; experiment: Inhibition of L3MBTL3 (unknown origin) using H4K20me2 peptide by Alpha-Screen methylated histone peptide competition assay
[8] = biological target: T2, Lethal(3)malignant brain tumor-like protein 3; experiment: Binding affinity to GFP-tagged full length L3MBTL3 (unknown origin) assessed as diffusion coefficient at 0.01 uM (reference value: 0.037549815 um2/s)
[9] = biological target: T1, Lethal(3)malignant brain tumor-like protein 3 (Homo sapiens); experiment: Binding affinity to GFP-3MBT tagged L3MBTL3 (unknown origin) assessed as protein half life at 1 uM
[10] = biological target: T2, Lethal(3)malignant brain tumor-like protein 3; experiment: Inhibition of GFP-3MBT tagged L3MBTL3 (unknown origin) expressed in HEK293 cells assessed as disruption of foci formation by immunofluorescence assay; format: cell-based
Method in brief: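 HEK293 cells seeded on coverslips at 100,000 cells/well, transfected 16–24 h later with GFP-3MBT and expressed for 48 h. Compound given at the indicated concentrations for at least 24 h before imaging. Nuclei stained with Hoechst 33342 for 30 min, then spinning-disk confocal imaging. Foci quantified as % GFP intensity.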

Chain of MBT domain-containing protein 1 (Q05BQ5 whole entry, the tested form may be a part): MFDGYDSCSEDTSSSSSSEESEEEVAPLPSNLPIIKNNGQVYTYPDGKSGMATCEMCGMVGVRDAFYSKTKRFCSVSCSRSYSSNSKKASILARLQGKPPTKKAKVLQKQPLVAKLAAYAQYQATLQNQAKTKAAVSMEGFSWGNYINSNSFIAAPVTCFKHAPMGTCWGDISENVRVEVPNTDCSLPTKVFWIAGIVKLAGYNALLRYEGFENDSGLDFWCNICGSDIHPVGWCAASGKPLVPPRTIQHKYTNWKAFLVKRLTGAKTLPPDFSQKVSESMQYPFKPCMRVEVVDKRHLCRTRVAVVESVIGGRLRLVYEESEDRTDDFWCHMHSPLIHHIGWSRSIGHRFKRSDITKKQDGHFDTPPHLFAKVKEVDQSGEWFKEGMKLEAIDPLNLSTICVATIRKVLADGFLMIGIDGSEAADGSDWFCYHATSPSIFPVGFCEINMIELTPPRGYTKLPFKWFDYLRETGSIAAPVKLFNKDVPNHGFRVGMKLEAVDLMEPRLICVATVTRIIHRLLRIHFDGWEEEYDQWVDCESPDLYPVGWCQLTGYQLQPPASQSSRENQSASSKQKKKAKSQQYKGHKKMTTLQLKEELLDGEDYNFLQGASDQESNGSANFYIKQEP
Chain of Receptor-type tyrosine-protein kinase FLT3 (Homo sapiens) (P36888 whole entry): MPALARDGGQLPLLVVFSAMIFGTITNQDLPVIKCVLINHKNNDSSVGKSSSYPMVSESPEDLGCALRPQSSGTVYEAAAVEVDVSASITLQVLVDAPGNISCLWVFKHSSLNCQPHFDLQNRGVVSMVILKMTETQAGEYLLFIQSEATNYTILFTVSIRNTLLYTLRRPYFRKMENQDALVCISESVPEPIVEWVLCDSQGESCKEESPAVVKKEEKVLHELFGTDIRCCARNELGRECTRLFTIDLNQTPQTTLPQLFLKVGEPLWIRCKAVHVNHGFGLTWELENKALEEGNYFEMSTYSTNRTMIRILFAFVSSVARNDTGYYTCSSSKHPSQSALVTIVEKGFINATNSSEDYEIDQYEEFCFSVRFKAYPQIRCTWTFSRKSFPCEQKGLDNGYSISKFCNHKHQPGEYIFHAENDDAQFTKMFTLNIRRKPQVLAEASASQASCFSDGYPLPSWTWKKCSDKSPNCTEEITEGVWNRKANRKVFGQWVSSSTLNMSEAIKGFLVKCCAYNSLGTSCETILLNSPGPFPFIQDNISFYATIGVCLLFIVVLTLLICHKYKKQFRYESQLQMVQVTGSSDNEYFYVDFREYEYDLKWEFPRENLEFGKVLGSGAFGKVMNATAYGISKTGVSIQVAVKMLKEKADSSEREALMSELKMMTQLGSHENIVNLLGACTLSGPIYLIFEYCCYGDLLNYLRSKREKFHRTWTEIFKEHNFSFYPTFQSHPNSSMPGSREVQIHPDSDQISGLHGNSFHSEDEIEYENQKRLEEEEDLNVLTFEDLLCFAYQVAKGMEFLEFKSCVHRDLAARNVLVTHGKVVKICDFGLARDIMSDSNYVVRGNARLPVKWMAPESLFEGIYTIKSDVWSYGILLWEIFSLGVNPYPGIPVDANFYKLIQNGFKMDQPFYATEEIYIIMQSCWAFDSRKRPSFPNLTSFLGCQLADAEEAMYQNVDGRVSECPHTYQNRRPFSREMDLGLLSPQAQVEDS
Chain of Kappa-type opioid receptor (P41145 whole entry): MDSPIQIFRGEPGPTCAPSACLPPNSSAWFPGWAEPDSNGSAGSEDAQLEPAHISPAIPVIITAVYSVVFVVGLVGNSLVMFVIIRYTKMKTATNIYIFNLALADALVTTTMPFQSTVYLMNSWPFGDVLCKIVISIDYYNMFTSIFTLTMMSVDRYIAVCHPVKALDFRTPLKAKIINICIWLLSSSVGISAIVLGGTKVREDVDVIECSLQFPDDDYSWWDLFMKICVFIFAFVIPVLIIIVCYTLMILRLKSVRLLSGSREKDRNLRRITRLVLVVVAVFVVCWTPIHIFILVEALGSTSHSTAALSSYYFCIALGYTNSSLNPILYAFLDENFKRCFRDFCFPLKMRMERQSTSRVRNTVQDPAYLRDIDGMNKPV

SMILES: O=C(c1ccc(C(=O)N2CCC(N3CCCC3)CC2)c(Nc2ccccc2)c1)N1CCC(N2CCCC2)CC1
- T1/2 [1]: 6.5 s
- Ki [2]: 4000 nM
- IC50 [3]: 50 nM
- T1/2 [4]: 23.8 s
- IC50 [5]: 6000 nM
- inhibition [6]: 64%
- IC50 [7]: 40 nM
- Diffusion coefficient [8]: 0.043 um2/s
- T1/2 [9]: 3.6 s
- IC50 [10]: 500 nM

Source: ChEMBL document CHEMBL5712070, “Discovery of a chemical probe for the L3MBTL3 methyllysine reader domain” (Nat Chem Biol, 2013)
